SMILES strings stand for the structures.

Common to all, as to format: functional, Mus musculus
The subject of assay [1] is L1210. The assay can be described thus: Post inoculation lifespan was determined in L1210 Inoculated mice at a dose of 22 mg/Kg after a single treatment. In outline: (§1)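 BDF1 female mice (~18 g) received 1 × 10⁶ L1210 cells ip on day 0, then one ip bolus at 24 h in 0.01 mL/g (dose = 10 × solubility in mg/mL; water, or Me₂SO if insoluble). Controls got 0.9% NaCl. Six mice per treatment group. %T/C = mean life span of treated / mean life span of controls × 100. Deaths assigned to leukemia or toxicity from timing and necropsy.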

The subject of assay [2] is L1210. The experiment in a line: Percentage of L1210 cells killed was determined in L1210 Inoculated mice at a dose of 22 mg/kg after a single treatment. The method in brief:
(§2)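 BDF1 female mice (~18 g) inoculated ip on day 0 with 1 × 10⁶ L1210 leukemia cells. Single ip bolus 24 h later, prepared just before use and given in 0.01 mL/g body weight (mg/kg dose = 10 × solubility in mg/mL; water, or Me₂SO if insoluble). Six mice per group. Percent of viable leukemia cells killed estimated from inoculum size versus life span data.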

The test system of assay [3] is L1210. The experiment in a line: Post inoculation lifespan was determined in L1210 Inoculated mice at a dose of 173 mg/Kg after a single treatment. The method in brief: as §1
Assay [4] relates to L1210. The experiment in a line: Percentage of L1210 cells killed was determined in L1210 Inoculated mice at a dose of 173 mg/kg after a single treatment. The method in brief: as §2
Assay [5] concerns L1210. The experiment in a line: Percentage of L1210 cells killed was determined in L1210 Inoculated mice at a dose of 104 mg/kg after a single treatment. In outline: as §2
Assay [6] deals with L1210. The assay can be described thus: Post inoculation lifespan was determined in L1210 Inoculated mice at a dose of 104 mg/Kg. In outline: as §1
The test system of assay [7] is L1210. The experiment in a line: Post inoculation lifespan was determined in L1210 Inoculated mice at a dose of 37 mg/Kg after a single treatment. In outline: as §1
Assay [8] concerns L1210. The assay can be described thus: Percentage of L1210 cells killed was determined in L1210 Inoculated mice at a dose of 37 mg/kg after a single treatment. In outline:
as §2

In assay [9] the test system is L1210. The assay can be described thus: Post inoculation lifespan was determined in L1210 Inoculated mice at a dose of 62 mg/Kg. The method in brief:
as §1

Assay [10] deals with L1210. The assay can be described thus: Percentage of L1210 cells killed was determined in L1210 Inoculated mice at a dose of 62 mg/kg after a single treatment. The method in brief: as §2
Assay [11] deals with L1210. The experiment in a line: Post inoculation lifespan was determined in L1210 Inoculated mice at a dose of 480 mg/Kg after a single treatment. The method in brief: as §1
The test system of assay [12] is L1210. The experiment in a line: Percentage of L1210 cells killed was determined in L1210 Inoculated mice at a dose of 480 mg/kg after a single treatment. The method in brief:
as §2

The test system of assay [13] is L1210. The experiment in a line: Post inoculation lifespan was determined in L1210 Inoculated mice at a dose of 13 mg/Kg after a single treatment. In outline: as §1
The test system of assay [14] is L1210. The experiment in a line: Percentage of L1210 cells killed was determined in L1210 Inoculated mice at a dose of 13 mg/kg after a single treatment. In outline: as §2
For assay [15], the system named is L1210. The experiment in a line: Post inoculation lifespan was determined in L1210 Inoculated mice at a dose of 62 mg/Kg after a single treatment. In outline: as §1
Assay [16] has as its system L1210. The assay can be described thus: Post inoculation lifespan was determined in L1210 Inoculated mice at a dose of 104 mg/Kg after a single treatment. In outline:
as §1

Assay [17] has as its system L1210. The assay can be described thus: Percentage of L1210 cells killed was determined in L1210 Inoculated mice at a dose of 8.1 mg/kg after a single treatment. The method in brief:
as §2

The subject of assay [18] is L1210. The experiment in a line: Post inoculation lifespan was determined in L1210 Inoculated mice at a dose of 8.1 mg/Kg after a single treatment. The method in brief: as §1

Broadly, the T/C is the result in the treated group divided by that in the control group, in per cent. In the case of `CC(=O)OC[C@H]1O[C@@H](n2cnc3c([S+](N)[O-])nc(N)nc32)[C@H](OC(C)=O)[C@@H]1OC(C)=O` (stereo partly specified), the T/C in the assay with L1210 [1] was determined as 99%. The Activity with L1210 [2] is recorded as 0%.
For `NS(=O)(=O)c1ncnc2c1ncn2[C@@H]1O[C@H](CO)[C@@H](O)[C@H]1O`, the T/C in the assay with L1210 [3] amounted to 147%. Besides, in the assay with L1210 [4], the Activity was determined as 98.36%.
Turning to `NS(=O)(=O)c1[nH]cnc2ncnc1-2`, the Activity with L1210 [5] is 95.48%. In the assay on L1210 [6], the T/C worked out at 134%.
Consider `Nc1nc(S(N)(=O)=O)c2[nH]cnc2n1`, for which the T/C with L1210 [1] was 103%. This molecule also had an Activity in the assay with L1210 [2] of 20.78%.
The like results for `Nc1nc([S+](N)[O-])c2[nH]cnc2n1` (stereo unspecified) were, in that order, 113% and 67.94%.
`NSc1[nH]c(N)nc2ncnc1-2`: in the assay with L1210 [7], the T/C is 159%. In the assay with L1210 [8], this molecule had an Activity of 99.04%.
In turn, `O=S(=O)(F)c1[nH]cnc2ncnc1-2` displayed a T/C in the assay on L1210 [9] of 115%. The same molecule returned an Activity in the assay with L1210 [10] of 73.54%.
In the case of `NSc1ncnc2c1ncn2C1O[C@H](CO)[C@@H](O)[C@H]1O` (stereo partly specified), in the assay on L1210 [11], the T/C was 149%. For the same molecule, the Activity in the assay with L1210 [12] worked out at 97.82%.
For the molecule `C[C@H]1OC(n2cnc3c(SN)nc(N)nc32)[C@H](O)[C@@H]1O` (stereo partly specified), the T/C with L1210 [13] was found to be 136%. Further, the Activity in the assay with L1210 [14] is 95.9%.
With `Nc1nc(S(N)(=O)=O)c2ncn(C3O[C@H](CO)[C@@H](O)[C@H]3O)c2n1` (stereo partly specified), in the assay with L1210 [15], the T/C is 128%. The molecule also returned an Activity in the assay on L1210 [10] of 92.4%.
The molecule `NSc1nc(N)nc2c1ncn2C1O[C@H](CO)[C@@H](O)[C@H]1O` (stereo partly specified) came in with a T/C in the assay on L1210 [1] of 170%. In addition, in the assay with L1210 [2], the Activity is reported as 99.84%.
In the assay on L1210 [11], `C[C@H]1OC(n2cnc3c(S(N)(=O)=O)nc(N)nc32)[C@H](O)[C@@H]1O` (stereo partly specified) had a T/C of 130%. In the assay on L1210 [12], this molecule displayed an Activity of 94.38%.
In the assay on L1210 [7], `C[C@H]1OC(n2cnc3c(S)nc(N)nc32)[C@H](O)[C@@H]1O` (stereo partly specified) displayed a T/C of 169%. This molecule also showed an Activity in the assay on L1210 [8] of 99.82%.
`Nc1nc([S+](N)[O-])c2ncn(C3O[C@H](CO)[C@@H](O)[C@H]3O)c2n1` (stereo partly specified): in the assay with L1210 [3], the T/C is listed as 167%. Besides, in the assay on L1210 [4], the Activity was found to be 99.8%.
As for `N[S+]([O-])c1ncnc2c1ncn2C1O[C@H](CO)[C@@H](O)[C@H]1O` (stereo partly specified), the T/C in the assay with L1210 [15] is listed as 114%. Also, in the assay with L1210 [10], the Activity was 70.87%.
`C[C@H]1OC(n2cnc3c([S+](N)[O-])nc(N)nc32)[C@H](O)[C@@H]1O` (stereo partly specified) came in with an Activity in the assay with L1210 [5] of 99.87%. The molecule further gave a T/C in the assay with L1210 [16] of 172%.
In the assay with L1210 [17], `Nc1nc(=S)c2ncn([C@@H]3O[C@H](CO)[C@@H](O)[C@H]3O)c2[nH]1` [THIOGUANOSINE] showed an Activity of 98.41%. Further, the T/C in the assay with L1210 [18] is 147%.
In the case of `OC[C@H]1O[C@@H](n2cnc3c(S)ncnc32)[C@H](O)[C@@H]1O` [THIOINOSINE], in the assay with L1210 [3], the T/C was determined as 150%. In the assay with L1210 [4], the Activity is reported as 98.36%.
